In ChEMBL document CHEMBL1141286, “Benzochromenones from the marine crinoid Comantheria rotula inhibit hypoxia-inducible factor-1 (HIF-1) in cell-based reporter assays and differentially suppress the growth of certain tumor cell lines” (J Nat Prod, 2007):
Calls of active or inactive are those of the source. No cut-off for these calls is given here.

Key:
UACC-257 = test: Growth inhibition of human UACC257 cells; type: functional
CCRF-CEM = test: Growth inhibition of human CCRF-CEM cells; type: functional
[1] = target: Hypoxia inducible factors; HIF-1-alpha, HIF-2-alpha (Homo sapiens, UniProt Q16665+Q99814); test: Inhibition of HIF1 activation in human T47D cells by TK-luciferase assay; type: cell-based
Summary of the method: (§1)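 HIF-1 reporter (pHRE-TK-Luc) assays in transfected PC-3 or T47D cells; HIF-1 induced by hypoxia or by the hypoxia mimetic 1,10-phenanthroline (10 μM); compounds at half-log concentrations; luciferase activity measured; IC50 from experiments in triplicate.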

MCF7 = test: Growth inhibition of human MCF7 cells; type: functional
SNB-19 = test: Growth inhibition of human SNB19 cells; type: functional
LOX IMVI = test: Growth inhibition of human LOXIMVI cells; type: functional
UO-31 = test: Growth inhibition of human UO31 cells; type: functional
TK-10 = test: Growth inhibition of human TK10 cells; type: functional
K562 = test: Growth inhibition of human K562 cells; type: functional
NCI/ADR-RES = test: Growth inhibition of human NCI/ADR-RES cells; type: functional
COLO 205 = test: Growth inhibition of human COLO205 cells; type: functional
[2] = Inhibition of HIF1 activation in PC3 cells by TK-luciferase assay; type: cell-based; conditions: Homo sapiens, PC-3; summary of the method: as §1
HCT-15 = test: Growth inhibition of human HCT15 cells; type: functional
OVCAR-4 = test: Growth inhibition of human OVACAR4 cells; type: functional
SF-539 = test: Growth inhibition of human SF539 cells; type: functional
SK-MEL-2 = test: Growth inhibition of human SK-MEL2 cells; type: functional
OVCAR-8 = test: Growth inhibition of human OVACAR8 cells; type: functional
SF-268 = test: Growth inhibition of human SF268 cells; type: functional
ACHN = test: Growth inhibition of human ACHN cells; type: functional
786-0 = test: Growth inhibition of human 786-0 cells; type: functional
NCI-H522 = test: Growth inhibition of human NCI-H522 cells; type: functional
RXF 393 = test: Growth inhibition of human RXF393 cells; type: functional
NCI-H460 = test: Growth inhibition of human NCI-H460 cells; type: functional
SF-295 = test: Growth inhibition of human SF295 cells; type: functional
[3] = Inhibition of 1,10-phenanthroline-induced HIF1 activation in PC3 cells by TK-luciferase assay; type: cell-based; conditions: Homo sapiens, PC-3; summary of the method: as §1
SN12C = test: Growth inhibition of human SN12C cells; type: functional
NCI-H226 = test: Growth inhibition of human NCI-H226 cells; type: functional
M14 = test: Growth inhibition of human M14 cells; type: functional
DU-145 = test: Growth inhibition of human DU145 cells; type: functional
CAKI-1 = test: Growth inhibition of human CAKI1 cells; type: functional
HT-29 = test: Growth inhibition of human HT29 cells; type: functional
T47D [4] = test: Inhibition of 1,10-phenanthroline-induced VEGF protein secretion in human T47D cells at 10 uM after 16 hrs by ELISA; type: functional, cell-based
Summary of the method: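 T47D cells stimulated with 1,10-phenanthroline, compound at 10 μM; secreted VEGF in conditioned media by ELISA, normalized to cell-lysate protein.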

IGROV-1 = test: Growth inhibition of human IGROV1 cells; type: functional
Malme-3M = test: Growth inhibition of human MALME-3M cells; type: functional
SK-MEL-5 = test: Growth inhibition of human SK-MEL5 cells; type: functional
[5] = Growth inhibition of human OVACAR3 cells; type: functional
NCI-H322M = test: Growth inhibition of human NCI-H322M cells; type: functional
T47D [6] = test: Growth inhibition of human T47D cells; type: functional
SNB-75 = test: Growth inhibition of human SNB75 cells; type: functional
HCC 2998 = test: Growth inhibition of human HCC2998 cells; type: functional
NCI-H23 = test: Growth inhibition of human NCI-H23 cells; type: functional
[7] = read-out: Log LC50 (the source's name) (converted)

CCCc1cc(=O)c2c(OC)c3c(OC)cc(OC)cc3cc2o1
GI50 (UACC-257): > 100 µM | LC50 (UACC-257): > 100 µM | TGI (UACC-257; read-out: Log TGI (converted)): > 100 µM | GI50 (CCRF-CEM): 58.9 µM | LC50 (CCRF-CEM): > 100 µM | TGI (CCRF-CEM; read-out: Log TGI (converted)): 100 µM | IC50 [1]: 3.9 µM | GI50 (MCF7): 93.3 µM | LC50 (MCF7): > 100 µM | TGI (MCF7; read-out: Log TGI (converted)): > 100 µM | GI50 (SNB-19): > 100 µM | LC50 (SNB-19): > 100 µM | TGI (SNB-19; read-out: Log TGI (converted)): > 100 µM | GI50 (LOX IMVI): 69.2 µM | LC50 (LOX IMVI): > 100 µM | TGI (LOX IMVI; read-out: Log TGI (converted)): > 100 µM | GI50 (UO-31): 42.7 µM | LC50 (UO-31): > 100 µM | TGI (UO-31; read-out: Log TGI (converted)): > 100 µM | GI50 (TK-10): 37.2 µM | LC50 (TK-10): > 100 µM | TGI (TK-10; read-out: Log TGI (converted)): > 100 µM | GI50 (K562): 39.8 µM | CC50 (K562; [7]): > 100 µM | TGI (K562; read-out: Log TGI (converted)): > 100 µM | GI50 (NCI/ADR-RES): 74.1 µM | LC50 (concentration killing 50% of cells) (NCI/ADR-RES): > 100 µM | TGI (NCI/ADR-RES; read-out: Log TGI (converted)): > 100 µM | GI50 (COLO 205): > 100 µM | CC50 (COLO 205; [7]): > 100 µM | TGI (COLO 205; read-out: Log TGI (converted)): > 100 µM | IC50 [2]: > 10 µM | GI50 (HCT-15): 35.5 µM | CC50 (HCT-15; [7]): > 100 µM | TGI (HCT-15; read-out: Log TGI (converted)): > 100 µM | GI50 (OVCAR-4): 81.3 µM | LC50 (OVCAR-4): > 100 µM | TGI (OVCAR-4; read-out: Log TGI (converted)): > 100 µM | GI50 (SF-539): 100 µM | LC50 (SF-539): > 100 µM | TGI (SF-539; read-out: Log TGI (converted)): > 100 µM | GI50 (SK-MEL-2): > 100 µM | LC50 (SK-MEL-2): > 100 µM | TGI (SK-MEL-2; read-out: Log TGI (converted)): > 100 µM | GI50 (OVCAR-8): > 100 µM | LC50 (OVCAR-8): > 100 µM | TGI (OVCAR-8; read-out: Log TGI (converted)): > 100 µM | GI50 (SF-268): > 100 µM | LC50 (SF-268): > 100 µM | TGI (SF-268; read-out: Log TGI (converted)): > 100 µM | GI50 (ACHN): > 100 µM | CC50 (ACHN; [7]): > 100 µM | TGI (ACHN; read-out: Log TGI (converted)): > 100 µM | GI50 (786-0): 91.2 µM | LC50 (786-0): > 100 µM | TGI (786-0; read-out: Log TGI (converted)): > 100 µM | GI50 (NCI-H522): 32.4 µM | CC50 (NCI-H522; [7]): > 100 µM | TGI (NCI-H522; read-out: Log TGI (converted)): > 100 µM | GI50 (RXF 393): > 100 µM | LC50 (RXF 393): > 100 µM | TGI (RXF 393; read-out: Log TGI (converted)): > 100 µM | GI50 (NCI-H460): 85.1 µM | CC50 (NCI-H460; [7]): > 100 µM | TGI (NCI-H460; read-out: Log TGI (converted)): > 100 µM | GI50 (SF-295): 53.7 µM | LC50 (SF-295): > 100 µM | TGI (SF-295; read-out: Log TGI (converted)): > 100 µM | IC50 [3]: > 10 µM | GI50 (SN12C): > 100 µM | LC50 (SN12C): > 100 µM | TGI (SN12C; read-out: Log TGI (converted)): > 100 µM | GI50 (NCI-H226): > 100 µM | CC50 (NCI-H226; [7]): > 100 µM | TGI (NCI-H226; read-out: Log TGI (converted)): > 100 µM | GI50 (M14): 67.6 µM | LC50 (50% lethal concentration) (M14): 34.7 µM | TGI (M14; read-out: Log TGI (converted)): > 100 µM | GI50 (DU-145): 81.3 µM | CC50 (DU-145; [7]): > 100 µM | TGI (DU-145; read-out: Log TGI (converted)): > 100 µM | GI50 (CAKI-1): > 100 µM | LC50 (CAKI-1): > 100 µM | TGI (CAKI-1; read-out: Log TGI (converted)): > 100 µM | GI50 (HT-29): 26.3 µM | CC50 (HT-29; [7]): > 100 µM | TGI (HT-29; read-out: Log TGI (converted)): > 100 µM | Activity (T47D [4]): inactive | GI50 (IGROV-1): 60.3 µM | CC50 (IGROV-1; [7]): > 100 µM | TGI (IGROV-1; read-out: Log TGI (converted)): > 100 µM | GI50 (Malme-3M): 83.2 µM | CC50 (Malme-3M; [7]): > 100 µM | TGI (Malme-3M; read-out: Log TGI (converted)): > 100 µM | GI50 (SK-MEL-5): 45.7 µM | LC50 (SK-MEL-5): > 100 µM | TGI (SK-MEL-5; read-out: Log TGI (converted)): > 100 µM | GI50 [5]: 38.9 µM | CC50 [5, 7]: > 100 µM | TGI ([5]; read-out: Log TGI (converted)): > 100 µM | GI50 (NCI-H322M): > 100 µM | CC50 (NCI-H322M; [7]): > 100 µM | TGI (NCI-H322M; read-out: Log TGI (converted)): > 100 µM | GI50 (T47D [6]): 16.6 µM | LC50 (T47D [6]): > 100 µM | TGI (T47D [6]; read-out: Log TGI (converted)): > 100 µM | GI50 (SNB-75): 74.1 µM | LC50 (SNB-75): > 100 µM | TGI (SNB-75; read-out: Log TGI (converted)): > 100 µM | GI50 (HCC 2998): > 100 µM | CC50 (HCC 2998; [7]): > 100 µM | TGI (HCC 2998; read-out: Log TGI (converted)): > 100 µM | GI50 (NCI-H23): > 100 µM | CC50 (NCI-H23; [7]): > 100 µM | TGI (NCI-H23; read-out: Log TGI (converted)): > 100 µM
